Values after ≈ are worked out from the molar mass of the structure shown.
Legend:
Staphylococcus aureus [1] = assay: Antibacterial activity against linezolid-resistant Staphylococcus aureus NRS271 assessed as growth inhibition by CLSI broth microdilution method; type: functional
Procedure, shortened: (§1)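 MIC by CLSI broth microdilution in cation-adjusted Mueller-Hinton broth. Lowest concentration inhibiting growth taken as MIC.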

Staphylococcus aureus [2] = assay: Antibacterial activity against Staphylococcus aureus SR20549 clinical isolate assessed as growth inhibition by CLSI broth microdilution method; type: functional
Procedure, shortened: (§2)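 MIC by CLSI broth microdilution in cation-adjusted Mueller-Hinton broth; S. pneumoniae medium supplemented with 5% lysed horse blood.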

Moraxella catarrhalis = assay: Antibacterial activity against Moraxella catarrhalis SR26840 clinical isolate assessed as growth inhibition by CLSI broth microdilution method; type: functional; procedure, shortened: as §2
Haemophilus influenzae = assay: Antibacterial activity against Haemophilus influenzae SR27914 clinical isolate assessed as growth inhibition by CLSI broth microdilution method; type: functional
Procedure, shortened: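 MIC by CLSI broth microdilution using Haemophilus test medium.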

MAO-B = biological target: T1, MAO-B (Rattus norvegicus, UniProt P19643); assay: Inhibition of MAO-B in rat forebrain using [14C]PEA as substrate at 30 uM incubated for 20 mins prior to substrate addition measured after 10 mins by liquid scintillation counting analysis relative to control; type: tissue-based; conditions: probe [14C]PEA
T1 sequence (P19643 whole entry): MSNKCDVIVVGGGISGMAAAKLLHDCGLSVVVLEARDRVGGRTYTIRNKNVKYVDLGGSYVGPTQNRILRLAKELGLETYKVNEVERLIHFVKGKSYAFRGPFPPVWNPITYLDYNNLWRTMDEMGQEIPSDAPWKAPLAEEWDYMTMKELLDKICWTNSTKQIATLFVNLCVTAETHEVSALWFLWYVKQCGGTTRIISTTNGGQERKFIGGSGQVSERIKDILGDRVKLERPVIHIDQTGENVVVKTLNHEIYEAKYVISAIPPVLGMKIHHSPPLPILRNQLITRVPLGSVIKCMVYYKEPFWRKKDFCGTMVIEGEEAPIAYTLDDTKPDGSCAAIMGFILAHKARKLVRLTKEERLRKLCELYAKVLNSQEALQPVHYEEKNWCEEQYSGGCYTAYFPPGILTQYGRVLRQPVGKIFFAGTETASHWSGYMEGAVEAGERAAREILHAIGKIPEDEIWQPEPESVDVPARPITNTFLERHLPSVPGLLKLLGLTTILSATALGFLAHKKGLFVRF

Staphylococcus aureus [3] = assay: Antibacterial activity against Staphylococcus aureus Smith assessed as growth inhibition by CLSI broth microdilution method; type: functional; procedure, shortened: as §2
Cytochrome P450 1A2 = biological target: T2, Cytochrome P450 1A2 (Homo sapiens, UniProt P05177); assay: Inhibition of human CYP1A2 assessed as ethoxyresorufin O-deethylation after 20 mins by fluorescence plate reader analysis; type: ADME
T2 sequence (P05177 whole entry): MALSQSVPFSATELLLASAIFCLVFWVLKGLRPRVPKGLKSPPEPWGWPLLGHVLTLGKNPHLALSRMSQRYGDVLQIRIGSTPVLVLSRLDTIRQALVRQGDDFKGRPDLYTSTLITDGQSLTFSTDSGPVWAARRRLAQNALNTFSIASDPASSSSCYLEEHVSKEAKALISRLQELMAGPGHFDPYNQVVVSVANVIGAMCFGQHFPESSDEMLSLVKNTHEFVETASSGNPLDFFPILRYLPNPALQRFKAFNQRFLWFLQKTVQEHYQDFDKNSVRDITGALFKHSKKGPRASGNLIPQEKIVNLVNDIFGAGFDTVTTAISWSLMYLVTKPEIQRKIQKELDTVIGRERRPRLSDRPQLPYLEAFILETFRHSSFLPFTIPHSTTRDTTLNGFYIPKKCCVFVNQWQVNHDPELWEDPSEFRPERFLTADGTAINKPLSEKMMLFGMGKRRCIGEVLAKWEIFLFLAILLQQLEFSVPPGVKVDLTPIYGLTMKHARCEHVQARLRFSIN
Procedure, shortened: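 Human liver microsomes (0.2 mg protein/mL) with 1 mM NADPH in 50 mM HEPES pH 7.4, 10 mM MgCl2, 0.1 mM EDTA. After centrifugation, supernatant read on a fluorescence plate reader. Standard curve from authentic metabolite added to unincubated reaction mix.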

Enterococcus faecalis = assay: Antibacterial activity against Enterococcus faecalis SR1004 clinical isolate assessed as growth inhibition by CLSI broth microdilution method; type: functional; procedure, shortened: as §2
Staphylococcus aureus [4] = assay: Antibacterial activity against methicillin-resistant Staphylococcus aureus SR3637 infected in JCL/ICR mouse systemic infection model assessed as mortality administered as po measured over 7 days; type: functional; conditions: 168 h
Procedure, shortened: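 Five-week-old male JCL/ICR mice (20–25 g), five per group. Infected intraperitoneally with 0.5 or 1.0 mL bacterial suspension (about 100× LD50). Oral dosing 1 h post-infection. Mortality followed 7 days; ED50 with 95% confidence limits by logit method.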

Staphylococcus aureus [5] = assay: Antibacterial activity against methicillin-resistant Staphylococcus aureus SR3637 assessed as growth inhibition by CLSI broth microdilution method; type: functional; procedure, shortened: as §1
Cytochrome P450 2D6 = Cytochrome P450 2D6 (Homo sapiens, UniProt P10635); assay: Inhibition of human CYP2D6 assessed as dextromethorphan O-demethylation after 20 mins by LC/MS/MS analysis; type: ADME
Procedure, shortened: (§3)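 Human liver microsomes (0.2 mg protein/mL) with 1 mM NADPH in 50 mM HEPES pH 7.4, 10 mM MgCl2, 0.1 mM EDTA. After centrifugation, supernatant metabolite measured by LC/MS/MS. Standard curve from authentic metabolite cocktail added to unincubated reaction mix.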

Staphylococcus aureus [6] = assay: Antibacterial activity against methicillin-resistant Staphylococcus aureus SR3637 infected in JCL/ICR mouse systemic infection model assessed as mortality administered as iv measured over 7 days; type: functional; conditions: 168 h
Procedure, shortened: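 Five-week-old male JCL/ICR mice (20–25 g), five per group. Infected intraperitoneally with 0.5 or 1.0 mL bacterial suspension (about 100× LD50). Intravenous dosing 1 h post-infection. Mortality followed 7 days; ED50 with 95% confidence limits by logit method.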

Cytochrome P450 3A4 = Cytochrome P450 3A4 (Homo sapiens, UniProt P08684); assay: Inhibition of human CYP3A4 assessed as terfenadine hydroxylation after 20 mins by LC/MS/MS analysis; type: ADME; procedure, shortened: as §3
Cytochrome P450 2C9 = Cytochrome P450 2C9 (Homo sapiens, UniProt P11712); assay: Inhibition of human CYP2C9 assessed as tolbutamide hydroxylation after 20 mins by LC/MS/MS analysis; type: ADME; procedure, shortened: as §3
MAO-A = biological target: T3, MAO-A (Rattus norvegicus, UniProt P21396); assay: Inhibition of MAO-A in rat forebrain using [14C]5-HT as substrate at 30 uM incubated for 20 mins prior to substrate addition measured after 5 mins by liquid scintillation counting analysis relative to control; type: tissue-based; conditions: probe [14C]5-HT
T3 sequence (P21396 whole entry): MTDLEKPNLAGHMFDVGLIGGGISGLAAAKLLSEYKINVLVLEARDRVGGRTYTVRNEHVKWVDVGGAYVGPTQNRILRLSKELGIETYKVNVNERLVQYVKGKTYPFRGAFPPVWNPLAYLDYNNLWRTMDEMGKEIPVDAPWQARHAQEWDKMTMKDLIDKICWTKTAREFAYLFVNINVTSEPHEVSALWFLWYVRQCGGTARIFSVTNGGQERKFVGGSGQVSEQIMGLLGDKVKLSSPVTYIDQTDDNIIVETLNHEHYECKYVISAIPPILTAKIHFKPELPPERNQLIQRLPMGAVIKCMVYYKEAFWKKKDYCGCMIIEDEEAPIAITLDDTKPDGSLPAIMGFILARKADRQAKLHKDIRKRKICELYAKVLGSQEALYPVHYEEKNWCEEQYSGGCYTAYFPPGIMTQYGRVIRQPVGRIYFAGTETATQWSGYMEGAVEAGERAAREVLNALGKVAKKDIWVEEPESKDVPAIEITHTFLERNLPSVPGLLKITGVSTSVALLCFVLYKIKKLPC

Streptococcus pneumoniae = assay: Antibacterial activity against Streptococcus pneumoniae SR26207 clinical isolate assessed as growth inhibition by CLSI broth microdilution method; type: functional; procedure, shortened: as §2
Enterococcus faecium = assay: Antibacterial activity against Enterococcus faecium SR7940 clinical isolate assessed as growth inhibition by CLSI broth microdilution method; type: functional; procedure, shortened: as §2

Chain of Cytochrome P450 2D6 (P10635 whole entry): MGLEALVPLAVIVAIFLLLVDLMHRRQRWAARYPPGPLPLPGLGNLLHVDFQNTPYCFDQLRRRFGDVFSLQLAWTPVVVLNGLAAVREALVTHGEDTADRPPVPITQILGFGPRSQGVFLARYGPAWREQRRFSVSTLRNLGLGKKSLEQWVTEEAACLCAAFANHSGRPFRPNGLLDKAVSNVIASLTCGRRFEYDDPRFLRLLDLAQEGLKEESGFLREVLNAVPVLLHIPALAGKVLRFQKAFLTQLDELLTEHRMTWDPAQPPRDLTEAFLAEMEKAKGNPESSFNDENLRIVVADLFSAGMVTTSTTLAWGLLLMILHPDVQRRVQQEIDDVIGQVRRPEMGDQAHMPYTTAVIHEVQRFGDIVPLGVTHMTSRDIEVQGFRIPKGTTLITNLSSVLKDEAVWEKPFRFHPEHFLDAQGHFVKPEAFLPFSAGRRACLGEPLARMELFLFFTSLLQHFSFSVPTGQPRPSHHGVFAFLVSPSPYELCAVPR
Chain of Cytochrome P450 3A4 (P08684 whole entry): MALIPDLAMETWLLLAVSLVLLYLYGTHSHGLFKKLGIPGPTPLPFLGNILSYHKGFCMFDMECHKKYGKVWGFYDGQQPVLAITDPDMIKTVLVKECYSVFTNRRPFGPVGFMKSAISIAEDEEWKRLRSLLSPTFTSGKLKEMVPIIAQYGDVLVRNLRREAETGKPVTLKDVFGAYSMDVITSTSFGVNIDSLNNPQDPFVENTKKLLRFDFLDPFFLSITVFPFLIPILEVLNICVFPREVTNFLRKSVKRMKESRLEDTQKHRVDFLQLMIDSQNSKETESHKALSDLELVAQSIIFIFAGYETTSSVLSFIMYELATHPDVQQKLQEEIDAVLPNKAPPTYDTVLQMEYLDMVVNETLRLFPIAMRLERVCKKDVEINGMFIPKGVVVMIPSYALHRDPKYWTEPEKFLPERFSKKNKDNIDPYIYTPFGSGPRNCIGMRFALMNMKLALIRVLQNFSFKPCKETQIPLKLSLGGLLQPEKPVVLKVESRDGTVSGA
Chain of Cytochrome P450 2C9 (P11712 whole entry): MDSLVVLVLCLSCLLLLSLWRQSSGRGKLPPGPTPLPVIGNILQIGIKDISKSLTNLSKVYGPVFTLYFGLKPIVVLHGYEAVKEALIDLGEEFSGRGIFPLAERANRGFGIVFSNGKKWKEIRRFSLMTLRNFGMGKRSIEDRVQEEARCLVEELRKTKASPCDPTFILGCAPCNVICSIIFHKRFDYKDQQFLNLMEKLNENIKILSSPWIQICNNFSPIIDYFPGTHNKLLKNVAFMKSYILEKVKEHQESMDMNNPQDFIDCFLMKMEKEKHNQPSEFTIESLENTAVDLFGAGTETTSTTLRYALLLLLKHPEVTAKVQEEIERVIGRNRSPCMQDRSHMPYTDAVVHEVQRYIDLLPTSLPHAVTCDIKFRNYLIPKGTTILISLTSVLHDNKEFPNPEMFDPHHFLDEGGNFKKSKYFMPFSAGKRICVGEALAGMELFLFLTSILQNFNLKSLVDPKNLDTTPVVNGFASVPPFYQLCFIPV

Molecule `CC(=O)NC[C@H]1CN(c2ccc(N3CCN(C(=O)CO)CC3)c(F)c2)C(=O)O1` [EPEREZOLID] has an MIC (Staphylococcus aureus [1]) of 32 µg/mL (≈ 81.1 µM), an MIC (Staphylococcus aureus [2]) of 1 µg/mL (≈ 2.54 µM) and an MIC (Moraxella catarrhalis) of 8 µg/mL (≈ 20.3 µM). The MIC (Haemophilus influenzae) was 4 µg/mL (≈ 10.1 µM), the inhibition at 10 min, 30 µM (MAO-B) was 20.2% and the MIC (Staphylococcus aureus [3]) was 1 µg/mL (≈ 2.54 µM). The IC50 (Cytochrome P450 1A2) was > 20 µM, the MIC (Enterococcus faecalis) was 1 µg/mL (≈ 2.54 µM) and the ED50 (Staphylococcus aureus [4]) was 4.76 mg/kg. The MIC (Staphylococcus aureus [5]) was 1 µg/mL (≈ 2.54 µM), the IC50 (Cytochrome P450 2D6) was > 20 µM and the ED50 (Staphylococcus aureus [6]) was 1.85 mg/kg. For the same molecule, the IC50 (Cytochrome P450 3A4) was > 20 µM, the IC50 (Cytochrome P450 2C9) was > 20 µM and the inhibition at 5 min, 30 µM (MAO-A) was 53.6%. It also gave an MIC (Streptococcus pneumoniae) of 0.125 µg/mL (≈ 0.317 µM) and an MIC (Enterococcus faecium) of 2 µg/mL (≈ 5.07 µM).

`CC(=O)NC[C@H]1CN(c2ccc(N3CCOCC3)c(F)c2)C(=O)O1` [LINEZOLID] was tested, and the MIC (Staphylococcus aureus [1]) was 32 µg/mL (≈ 94.9 µM), the MIC (Moraxella catarrhalis) was 8 µg/mL (≈ 23.7 µM) and the MIC (Haemophilus influenzae) was 16 µg/mL (≈ 47.4 µM). The inhibition at 10 min, 30 µM (MAO-B) was 70.4%, the IC50 (Cytochrome P450 1A2) was > 20 µM and the ED50 (Staphylococcus aureus [4]) was 2.02 mg/kg. The IC50 (Cytochrome P450 2D6) was > 20 µM, the ED50 (Staphylococcus aureus [6]) was 1.73 mg/kg and the IC50 (Cytochrome P450 3A4) was > 20 µM. For the same molecule, the IC50 (Cytochrome P450 2C9) was > 20 µM, the inhibition at 5 min, 30 µM (MAO-A) was 61.3% and the MIC (Enterococcus faecium) was 2 µg/mL (≈ 5.93 µM).

— ChEMBL document CHEMBL2375276, “Antibacterial oxazolidinone analogues having a N-hydroxyacetyl-substituted seven-membered [1,2,5]triazepane or [1,2,5]oxadiazepane C-ring unit” (Eur J Med Chem, 2013)
